# Experimental data gathered from unrelated publications.
# Target: Phosphatidylinositol 4-phosphate 5-kinase type-1 alpha (PIP5K1A, Homo sapiens, UniProt Q99755)
assay,conditions,remaining binding [%],Structure (SMILES)
binding,1 µM,100,CN(C)c1ncc(F)c(-c2cnn3ncccc23)n1
"binding, competition with immobilised ligand",1 µM,92,CNC(=O)[C@@H]1CC[C@@H](n2c(-c3ccc4cnccc4c3)nc3ccc(C(=O)NCc4cccc(C(N)=O)c4)cc32)C1
binding,1 µM,100,Cc1cnn2ncc(-c3ccnc(N(C)C)n3)c2c1
"cell-free assay, competition with immobilised ligand",1 µM,78,O=C(O)c1cc(-c2ccc(C3CCNCC3)cc2)c2ccc(-c3ccc(C(F)(F)F)cc3)cc2c1
"cell-free assay, competition with immobilised ligand",5 µM,100,COc1ncc2cc3ccccc3nc2c1C#N
"cell-free assay, competition with immobilised ligand",1 µM,100,CN(C(=O)c1ccccc1)c1cc(N(C)c2ccc3c(c2)CCc2ccc(C(=O)NCCN4CCOCC4)cc2C3=O)ccc1F
"binding, competition with immobilised ligand",1 µM,3,O=C(c1ccc(Nc2ncc(Cl)c(-c3ccc(Cl)s3)n2)cc1)N1CCC(N2CCCC2)CC1
"binding, competition with immobilised ligand",1 µM,100,O=C(NCC1CCOCC1)c1n[nH]cc1NC(=O)c1c(F)cccc1F
binding,1 µM,100,CC1CCCN1c1nccc(-c2cnn3ncccc23)n1 (stereo not shown)
"binding, competition with immobilised ligand",1 µM,93,COc1cnc(Nc2cccc(S(N)(=O)=O)c2)nc1N1CCN(c2ccccc2)CC1
"binding, competition with immobilised ligand",1 µM,2.8,O=C(c1ccc(Nc2nccc(-c3cc4ccccc4s3)n2)cc1)N1CCC(N2CCCC2)CC1
"cell-free assay, competition with immobilised ligand",1 µM,97,CC(=O)c1c(NS(C)(=O)=O)c2cc(-c3ccc(Cl)cc3)c(-c3ccc(Cl)cc3Cl)nc2n(C)c1=O
binding,1 µM,52,C[C@@H]1CCN(c2nccc(-c3cnn4ncccc34)n2)C1
"binding, competition with immobilised ligand",1 µM,100,C=CC(=O)N1CCC(C(=O)NCC(=O)N2CCN(c3nc(-c4cnc(N)nc4C(F)F)nc(N4CCOCC4)n3)CC2)CC1
"binding, competition with immobilised ligand",1 µM,8.3,O=C(NCCCN1CCOCC1)c1ccc(Nc2ncc(Cl)c(-c3ccc(Cl)s3)n2)cc1
binding,1 µM,100,CN(CCCC(F)(F)F)c1nccc(-c2cnn3ncccc23)n1
"cell-free assay, competition with immobilised ligand",1 µM,100,Cc1cc(NC(=O)c2cccc(S(F)(F)(F)(F)F)c2)cc(-n2ccn3nc(-c4cccnc4)cc23)c1
binding,1 µM,100,N[C@@H]1CCN(c2nccc(-c3cnn4ncccc34)n2)C1
"cell-free assay, competition with immobilised ligand",1 µM,96,COc1cc(-c2cn(C3CCc4ccccc4N(CC(F)(F)F)C3=O)nn2)ccc1-n1ccc(C)n1 (stereo not shown)
binding,1 µM,100,CN(C)c1nccc(-c2cnn3ncccc23)n1
"cell-free assay, competition with immobilised ligand",0.1 µM,68,Cc1c[nH]c2nccc(Oc3c(F)cc(Nc4cc(Cl)nc(N)n4)cc3F)c12
"binding, competition with immobilised ligand",0.1 µM,87,C[C@@H](c1ccc(-n2cnc3c(N)ncnc32)cc1)N1CCc2nn(C)c(Cc3ccccc3)c2C1=O
